In the array DNA melting data of Ke et al. (doi:10.1101/2024.01.08.574731):

How the values were obtained:
[1] = melting temperature; fluorescence melt of hairpins on a sequencing array, two-state fit, raised by 9.35 °C to match UV melts; conditions: sodium 0.088 M
Outline: (§1)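 To match UV melts, fitted temperatures were raised by 9.35 °C. These fits were bootstrapped two-state models that gave melting temperature and folding enthalpy, combined by inverse variance over four replicates. The input was normalised Cy3 fluorescence of library hairpins with annealed Cy3 and quencher oligos on a sequenced MiSeq flow cell, imaged in 50 mM Na-HEPES pH 8.0, 25 mM NaCl in 2.5 °C steps up to 60 °C.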

[2] = folding enthalpy; higher = less favourable; fluorescence melt of hairpins on a sequencing array, two-state fit; conditions: sodium 0.088 M
Outline: as §1

Row | Sequence | Tm [1] | folding enthalpy [2]
1 | GTTATGGCGAAAGCCAAC (((..(((....)))))) | 29.5 °C | -8.21 kcal/mol
2 | GTTTGCGAAAGCATGAAC ((((((....)))..))) | 26.4 °C | -8.14 kcal/mol
3 | GATCACGGAAACGTGATC (((((((....))))))) | 66.2 °C | -34.2 kcal/mol
4 | GTATAGGCGAAAGCCTAC (((..(((....)))))) | 31.8 °C | -8.12 kcal/mol
5 | GATCTGTAGTCAGATC ((((((....)))))) | 49.1 °C | -35.5 kcal/mol
6 | GGGCCCGAAAGGGCTCCC ((((((....)))..))) | 59.7 °C | -9.89 kcal/mol
7 | GTCACGGGAAACCATGAC ((((.((....)).)))) | 41.7 °C | -29.9 kcal/mol
8 | GATCACAATCGTGATC ((((((....)))))) | 56.4 °C | -38.5 kcal/mol
9 | GAGAGCGAAAGCTCCCTC ((((((....)))..))) | 44 °C | -10.3 kcal/mol
10 | GTCACCGAAAGGTCTGAC ((((((....)))..))) | 33.7 °C | -15.2 kcal/mol
11 | GGATGCGAAAGCATGTCC ((((((....)))..))) | 35.9 °C | -11.7 kcal/mol
12 | GATCCTAGCCAGGATC ((((((....)))))) | 52.1 °C | -40.2 kcal/mol
13 | GGTCCCGAAAGGGTTACC ((((((....)))..))) | 39.6 °C | -15.4 kcal/mol
14 | GACCTTGGAAACAAGGCC (.(((((....))))).) | 45.2 °C | -17.2 kcal/mol
15 | GGTCGGGGAAACCCGATC (.(((((....))))).) | 56.7 °C | -32 kcal/mol
16 | CGCAGGAAACTGCG (((((....))))) | 60.3 °C | -25.9 kcal/mol
17 | GATCGGCGGCCGATC ((((((...)))))) | 58.1 °C | -49.3 kcal/mol
18 | GATCAGGAGCCTGATC ((((((....)))))) | 49.9 °C | -31.6 kcal/mol
19 | GGGTACGAAAGTAATCCC ((((((....)))..))) | 39 °C | -20.7 kcal/mol
20 | CGCGGACAACTCCGCG ((((((....)))))) | 64.9 °C | -31.9 kcal/mol
21 | GTGCCCCGAAAGGGACAC (((.(((....))).))) | 62.5 °C | -42.9 kcal/mol
22 | GAAATGAAAATTTC (((((....))))) | 30.1 °C | -12.2 kcal/mol
23 | GAACTCGGAAACGAATTC (((.(((....))).))) | 31.7 °C | -27.5 kcal/mol

Row | Sequence | Tm [1] | folding enthalpy [2]
24 | TACCTGAAAAGGTA (((((....))))) | 41.3 °C | -14.8 kcal/mol
25 | GTCTCAGCGAAAGCTGAC (((..(((....)))))) | 36.2 °C | -8.27 kcal/mol
26 | GATCCATCTCTGGATC ((((((....)))))) | 50.4 °C | -39.6 kcal/mol
27 | GGTTCTGGAAACAAAACC ((((.((....)).)))) | 28.5 °C | -16.3 kcal/mol
28 | GACCCAGGAAACTGGGCC (.(((((....))))).) | 47.9 °C | -16.5 kcal/mol
29 | GATGGCGGAAACACCACC (.(((.(....).))).) | 30.2 °C | -14.8 kcal/mol
30 | GACGCACCGAAAGGTGTC (((..(((....)))))) | 32.1 °C | -8.75 kcal/mol
31 | GCACCGCGAAAGCTGGGC ((.(.((....)).).)) | 57.5 °C | -19.1 kcal/mol
32 | GTCAGGGGAAACTCTGAC (((((.(....).))))) | 48.9 °C | -33.4 kcal/mol
33 | GCTAGAACGAAAGTTAGC (((..(((....)))))) | 38.3 °C | -26.6 kcal/mol
34 | GAACACGGAAACGTGTCC (.(((((....))))).) | 45.2 °C | -11.2 kcal/mol
35 | GCGTTAATACGC ((((....)))) | 51.1 °C | -21.1 kcal/mol
36 | GGCCCCGAAAGGGCAGCC ((((((....)))..))) | 58.6 °C | -12.8 kcal/mol
37 | GCTACCGAAAGGTATAGC ((((((....)))..))) | 44.4 °C | -18.2 kcal/mol
38 | GCACAGACGAAAGTCTGC (((..(((....)))))) | 34.5 °C | -8.42 kcal/mol
39 | GATCACCACCGTGATC ((((((....)))))) | 55.5 °C | -37.3 kcal/mol
40 | GGACTACCGAAAGGTTCC (((..(((....)))))) | 32.8 °C | -11.2 kcal/mol
41 | GAATGCGGAAACGTGTTC (((..((....))..))) | 40.3 °C | -31.8 kcal/mol
42 | GATCAACTTATTGATC ((((((....)))))) | 43 °C | -35.4 kcal/mol
43 | GATCTACGAGTAGATC ((((((....)))))) | 52.3 °C | -37.8 kcal/mol
44 | GATCATTACAATGATC ((((((....)))))) | 49.7 °C | -37.9 kcal/mol
45 | GATCTCCTCCGAGATC ((((((....)))))) | 51.4 °C | -42.5 kcal/mol
46 | GAAAAACGAAAGTTCTTC (((.(((....))).))) | 28.2 °C | -13.4 kcal/mol

Row | Sequence | Tm [1] | folding enthalpy [2]
47 | GTATCTCCGAAAGGATAC (((..(((....)))))) | 30.7 °C | -19.6 kcal/mol
48 | GCGTGGCGAAAGCCCGGC ((..(((....)))..)) | 57.8 °C | -14.9 kcal/mol
49 | CGTCGCGGAAACGCCACG (((.(((....))).))) | 45.1 °C | -33.1 kcal/mol
50 | GATGATGGAAACATTATC (((.(((....))).))) | 35.5 °C | -30.4 kcal/mol
51 | CGTCACGGAAACGTTACG (((.(((....))).))) | 45.3 °C | -31.2 kcal/mol
52 | GCCTGGAAACAGGC (((((....))))) | 63.4 °C | -27.1 kcal/mol
53 | GCGGGGTTCCGC ((((....)))) | 61.1 °C | -18.7 kcal/mol
54 | GCGAAGGAAACTTCGC ((((((....)))))) | 63.7 °C | -34.8 kcal/mol
55 | GAAAAGCCGAAAGGCTTC (((..(((....)))))) | 36.8 °C | -7.3 kcal/mol
56 | GTCACACGAAAGTGGAC (((.(((....)))))) | 48.6 °C | -18.7 kcal/mol
57 | GATCTTGGACAAGATC ((((((....)))))) | 50.8 °C | -41.8 kcal/mol
58 | GCAGCGGGAAACCACTGC ((((.((....)).)))) | 52.2 °C | -43.3 kcal/mol
59 | GGTTGGCGAAAGCCCACC (((.(((....))).))) | 51.4 °C | -25.8 kcal/mol
60 | GGGGTTGGAAACGACCTC (.(((.(....).))).) | 40.3 °C | -20.7 kcal/mol
61 | GATCGCGAAAGCGGCATC ((((((....)))..))) | 32.1 °C | -7.52 kcal/mol
62 | GTTCGCCGAAAGGCAAAC (((.(((....))).))) | 46.9 °C | -18.1 kcal/mol
63 | GATCGAGAGTCGATC ((((((...)))))) | 49.4 °C | -29.7 kcal/mol
64 | GGCTTGCGAAAGCATGCC (((.(((....))).))) | 66.6 °C | -31.4 kcal/mol
65 | GCTGGGGGAAACCCCGGC ((.((((....)))).)) | 65.5 °C | -33.8 kcal/mol
66 | GATCTCTTCGGAGATC ((((((....)))))) | 54.5 °C | -42.6 kcal/mol
67 | GTCCCGCGAAAGCGTGAC (((.(((....))).))) | 52.9 °C | -23.9 kcal/mol
68 | GTCTGGCGAAAGCCTGAC (((.(((....))).))) | 62 °C | -26.8 kcal/mol
69 | GCACACGAAAGTGGTTGC ((((((....)))..))) | 45.9 °C | -15.5 kcal/mol

Row | Sequence | Tm [1] | folding enthalpy [2]
70 | GGTACAACGAAAGTTACC (((..(((....)))))) | 33.3 °C | -17.3 kcal/mol
71 | GTTGCCCGAAAGGGGAAC (((.(((....))).))) | 62.1 °C | -34.2 kcal/mol
72 | GGTCAAGGAAACTTGGCC ((.((((....)))).)) | 52.8 °C | -38.1 kcal/mol
73 | GCGGGCGTCCGC ((((....)))) | 58.6 °C | -23.6 kcal/mol
74 | GGATCCCGAAAGGGGTCC (((.(((....))).))) | 65.8 °C | -39.3 kcal/mol
75 | GGTGACGAAAGTCCGACC ((((((....)))..))) | 39 °C | -15.3 kcal/mol
76 | GTTCACCGAAAGGTTAAC (((.(((....))).))) | 42.3 °C | -26.4 kcal/mol
77 | GATCACTCGCGTGATC ((((((....)))))) | 57.1 °C | -44.5 kcal/mol
78 | GCTCATCGAAAGATAGC (((.(((....)))))) | 42.3 °C | -26.3 kcal/mol
79 | GTATCTCGAAAGAGGTAC (((.(((....))).))) | 48.7 °C | -34.4 kcal/mol
80 | GACTGCGGAAACACAGTC (((((.(....).))))) | 47.4 °C | -26.8 kcal/mol
81 | GGTTTGGGAAACTGAACC ((((..(....)..)))) | 35.1 °C | -29.2 kcal/mol
82 | GTGACCGAAAGGTCGCAC ((((((....)))..))) | 58.6 °C | -11.1 kcal/mol
83 | CGTACGGAAACGTGCACG ((((((....)))..))) | 36.2 °C | -14.5 kcal/mol
84 | GCAAAACCGAAAGGTTGC (((..(((....)))))) | 50 °C | -17.7 kcal/mol
85 | GTCCGGGGAAACCCAGAC (((.(((....))).))) | 42.8 °C | -29.6 kcal/mol
86 | GATCTCCACGGAGATC ((((((....)))))) | 55.9 °C | -39.2 kcal/mol
87 | GTTCTGGAAACAGAAC ((((((....)))))) | 53.4 °C | -37.2 kcal/mol
88 | GATCCTGCCCAGGATC ((((((....)))))) | 57 °C | -49.4 kcal/mol
89 | GCTCCGGGAAACTGGGGC ((.((.(....).)).)) | 48.1 °C | -33.9 kcal/mol
90 | GTCTTTGGAAACGAAGAC (((((.(....).))))) | 45 °C | -30.6 kcal/mol
91 | GAAGACCGAAAGGTTTC (((.(((....)))))) | 37 °C | -13.9 kcal/mol
92 | CGATCGGAAACGACGTCG ((((((....)))..))) | 40.8 °C | -18.6 kcal/mol
